Active and inactive are the calls of the source. The rule behind the calls is not given here.
Columns and labels:
[1] = target: T1, Interferon alpha/beta receptor 1 (Homo sapiens) (UniProt P17181); experiment: Inhibition of IFNAR in human Daudi cells assessed as reduction of IFN-induced STAT1 phosphorylation at 200 uM after 15 mins by Western blotting; format: cell-based
T1 sequence (whole entry): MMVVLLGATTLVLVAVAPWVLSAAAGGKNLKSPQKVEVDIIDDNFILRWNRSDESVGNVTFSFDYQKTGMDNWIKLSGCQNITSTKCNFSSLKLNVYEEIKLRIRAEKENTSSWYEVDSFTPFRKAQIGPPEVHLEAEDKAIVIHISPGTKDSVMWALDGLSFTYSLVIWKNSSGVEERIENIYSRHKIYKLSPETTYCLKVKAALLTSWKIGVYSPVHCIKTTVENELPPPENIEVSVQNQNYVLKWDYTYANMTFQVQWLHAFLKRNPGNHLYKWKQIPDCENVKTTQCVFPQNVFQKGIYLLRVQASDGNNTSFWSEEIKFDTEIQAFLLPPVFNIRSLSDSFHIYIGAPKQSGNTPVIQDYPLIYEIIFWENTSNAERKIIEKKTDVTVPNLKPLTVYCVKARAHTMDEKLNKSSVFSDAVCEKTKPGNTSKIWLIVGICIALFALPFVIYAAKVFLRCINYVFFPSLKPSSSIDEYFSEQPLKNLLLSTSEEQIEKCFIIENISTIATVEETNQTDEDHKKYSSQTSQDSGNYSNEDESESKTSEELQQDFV
Procedure, shortened: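 Daudi cells untreated, given 10 pg IFN alfacon-1 alone, or 10 pg IFN plus 200 µM compound for 15 min. Lysed in phosphorylation lysis buffer with protease and phosphatase inhibitors. Equal protein run on SDS–PAGE and immunoblotted for tyrosine-phosphorylated STAT1. Bands quantitated relative to tubulin. Data representative of duplicate independent experiments.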

[2] = target: T1, Interferon alpha/beta receptor 1 (Homo sapiens); experiment: Inhibition of IFNAR in human Daudi cells assessed as reduction of STAT-DNA binding at 200 uM by EMSA; format: cell-based
Procedure, shortened: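 Daudi cells untreated, given 100 pg IFN alfacon-1, or IFN plus the indicated compound doses for 15 min. Protein–DNA complexes resolved by native PAGE (EMSA).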

[3] = target: T1, Interferon alpha/beta receptor 1 (Homo sapiens); experiment: Inhibition of IFNAR in human Daudi cell nuclear extracts assessed as reduction of IFN-induced STAT1 phosphorylation at 200 uM after 15 mins by Western blotting
Procedure, shortened: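 Daudi cells untreated, given 10 pg IFN alfacon-1 alone, or 10 pg IFN plus 200 µM compound for 15 min. Nuclear extracts immunoblotted for tyrosine-phosphorylated STAT1. Band intensities quantitated relative to tubulin as loading control.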

[4] = Distribution coefficient, log D of the compound at pH 7.4; conditions: octanol/water
[5] = system: Daudi; experiment: Cytotoxicity against human Daudi cells assessed as cell viability up to 200 uM after 24 hrs by propidium iodide staining; format: cell-based
Procedure, shortened: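 Daudi cells (1 × 10⁶) left untreated or exposed to the indicated compound doses for 24 h, washed twice in PBS and resuspended in PBS with 2% FCS. 10⁵ cells stained with propidium iodide for 15 min; dead (PI-positive) cells counted by FACS.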

[6] = Solubility of the compound; format: physicochemical

Q: Which inhibition [1] does the source give for `O=C(c1ccc(NS(=O)(=O)c2cc(Cl)sc2Cl)cc1)N1CCN(Cc2ccc3c(c2)OCO3)CC1` here?
A: Active

Q: And the inhibition [2]?
A: Active

Q: What about the inhibition [3] of the same molecule?
A: Active

Q: For `COc1ccccc1NS(=O)(=O)c1cc(C(=O)N2CCN(Cc3ccc4c(c3)OCO4)CC2)ccc1Cl`, which inhibition [1] is on record?
A: inactive

Q: And the logD [4]?
A: -0.3

Q: For `Cc1ccc(-n2c(SCC(=O)N/N=C/c3ccccc3OCC(=O)O)nc3ccccc3c2=O)cc1` (mixture of isomers), which inhibition [1] is on record?
A: Active

Q: What about the inhibition [2] of the same molecule?
A: Active

Q: What about the logD [4] of the same molecule?
A: 4.7

Q: And the Activity [5]?
A: Non-toxic

Q: What about the solubility [6] of the same molecule?
A: soluble

Q: And the inhibition [3]?
A: Active

Q: What does the source list for `O=C(c1cccc(S(=O)(=O)Nc2ccc(Cl)cc2)c1)N1NC2=C(CCC/C2=C\c2ccco2)C1c1ccco1` (mixture of isomers)?
A: inhibition [1]: inactive; logD [4]: -0.8

Q: What does the source list for `O=C(O)CCCCCN1C(=O)/C(=C/c2c(N3CCCc4ccccc43)nc3ccccn3c2=O)SC1=S` (mixture of isomers)?
A: inhibition [1]: Active; inhibition [2]: Active; logD [4]: 8.9; Activity [5]: Toxic; inhibition [3]: Active

Q: With `O=C(c1cc(S(=O)(=O)Nc2cccc(C(F)(F)F)c2)ccc1Cl)N1CCN(Cc2ccc3c(c2)OCO3)CC1` as the molecule, how does the inhibition [1] read?
A: inactive

Q: What about the logD [4] of the same molecule?
A: -0.1

Q: Which inhibition [1] does the source give for `CCOC(=O)c1nn(-c2ccc(C)cc2)c(C)c1C(=O)C1=NOC2C(=O)N(c3ccccc3C)C(=O)C12` (stereo not given) here?
A: inactive

Q: And the logD [4]?
A: -0.1

Q: For `CCOc1ccccc1/C=N/NC(=O)CSc1nc2ccccc2c(=O)n1-c1ccccc1C` (mixture of isomers), which inhibition [1] is on record?
A: inactive

Q: What about the logD [4] of the same molecule?
A: 5.8

Q: What does the source list for `O=C(c1cc(S(=O)(=O)Nc2cccc(Cl)c2)c(Cl)cc1Cl)N1CCN(Cc2ccc3c(c2)OCO3)CC1`?
A: inhibition [1]: inactive; logD [4]: 2.4

Q: What does the source list for `O=C(c1cc(S(=O)(=O)Nc2ccccc2F)c(Cl)cc1Cl)N1CCN(Cc2ccc3c(c2)OCO3)CC1`?
A: inhibition [1]: inactive; logD [4]: 0.01

Q: Which inhibition [1] does the source give for `COc1ccccc1NS(=O)(=O)c1ccc2oc(=S)n(CN3CCN(c4ccc(F)cc4)CC3)c2c1` here?
A: inactive

Q: What about the logD [4] of the same molecule?
A: 0.2

Reference: ChEMBL document CHEMBL3102792, “Small molecule mimetics of an interferon-α receptor interacting domain” (Bioorg Med Chem, 2014)
